Measurements published in ChEMBL document CHEMBL1671756, “In vitro and in vivo antifungal susceptibilities of the Mucoralean fungus Cunninghamella” (2010).
In brackets after ≈: the same amount, converted by molar mass. Activity calls are given as the source filed them. No cut-off for these calls is given here.

Assays:
[1] = test system: Cunninghamella bertholletiae; test: Antifungal activity against Cunninghamella bertholletiae UTHSC 04-2581 infected in neutropenic OF1 mouse assessed as decreased fungal load in lung at 60 mg/kg, po qd administered 1 day post infection measured after 4 to 5 days relative to untreated control; assay type: functional, organism-based; design: dose 60 mg/kg
Outline: (§1)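 Neutropenic male OF1 mice (cyclophosphamide 200 mg/kg i.p. plus 5-fluorouracil 150 mg/kg i.v., day −1) were given 1 × 10⁴ CFU sporangiospores i.v. in 0.2 ml saline. Treatment from 24 h: 0.8 mg/kg i.v. or oral doses once daily; 10 mice per group. Killed at day 5 (day 4 if moribund). About half of brain, lungs and kidneys homogenized in saline; 10-fold dilutions plated on PDA for 24 h at 35°C; log₁₀ CFU/g tissue.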

[2] = test system: Cunninghamella bertholletiae; test: Antifungal activity against Cunninghamella bertholletiae UTHSC 03-2241 infected in neutropenic OF1 mouse assessed as decreased fungal load in lung at 0.8 mg/kg, iv qd administered 1 day post infection measured after 4 to 5 days relative to untreated control; assay type: functional, organism-based; design: dose 0.8 mg/kg; outline: as §1
[3] = test system: Cunninghamella bertholletiae; test: Antifungal activity against Cunninghamella bertholletiae UTHSC 06-1945 after 24 hrs by broth microdilution method; assay type: functional; details: UTHSC 06-1945, 24 h
Outline: (§2)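 CLSI broth microdilution for filamentous fungi. Isolates were stored at −80°C and subcultured on potato dextrose agar at 35°C. MICs were read after 24 h. […] The QC strain was Paecilomyces variotii ATCC 36257.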

[4] = test system: Cunninghamella bertholletiae; test: Antifungal activity against Cunninghamella bertholletiae FMR-9598 infected in neutropenic OF1 mouse assessed as decreased fungal load in kidney at 60 mg/kg, po qd administered 1 day post infection measured after 4 to 5 days relative to untreated control; assay type: functional, organism-based; design: dose 60 mg/kg; outline: as §1
[5] = test system: Cunninghamella bertholletiae; test: Antifungal activity against Cunninghamella bertholletiae UTHSC 05-2275 infected in neutropenic OF1 mouse assessed as decreased fungal load in lung at 60 mg/kg, po qd administered 1 day post infection measured after 4 to 5 days relative to untreated control; assay type: functional, organism-based; design: dose 60 mg/kg; outline: as §1
[6] = test system: Cunninghamella bertholletiae; test: Antifungal activity against Cunninghamella bertholletiae UTHSC 03-2241 infected in neutropenic OF1 mouse assessed as decreased fungal load in lung at 60 mg/kg, po qd administered 1 day post infection measured after 4 to 5 days relative to untreated control; assay type: functional, organism-based; design: dose 60 mg/kg; outline: as §1
[7] = test system: Cunninghamella bertholletiae; test: Antifungal activity against Cunninghamella bertholletiae FMR-9598 infected in neutropenic OF1 mouse assessed as decreased fungal load in kidney at 0.8 mg/kg, iv qd administered 1 day post infection measured after 4 to 5 days relative to untreated control; assay type: functional, organism-based; design: dose 0.8 mg/kg; outline: as §1
[8] = test system: Cunninghamella bertholletiae; test: Antifungal activity against Cunninghamella bertholletiae UTHSC 06-1945 infected in neutropenic OF1 mouse assessed as decreased fungal load in lung at 60 mg/kg, po qd administered 1 day post infection measured after 4 to 5 days relative to untreated control; assay type: functional, organism-based; design: dose 60 mg/kg; outline: as §1
[9] = Antifungal activity against Cunninghamella echinulata FMR 10974 after 24 hrs by broth microdilution method; assay type: functional; outline: as §2
[10] = test system: Cunninghamella bertholletiae; test: Antifungal activity against Cunninghamella bertholletiae FMR-9598 after 24 hrs by broth microdilution method; assay type: functional; details: FMR-9598, 24 h; outline: as §2
[11] = Antifungal activity against Cunninghamella echinulata UTHSC 03-3725 after 24 hrs by broth microdilution method; assay type: functional; outline: as §2
[12] = test system: Cunninghamella bertholletiae; test: Antifungal activity against Cunninghamella bertholletiae UTHSC 03-2241 infected in neutropenic OF1 mouse assessed as decreased fungal load in kidney at 60 mg/kg, po qd administered 1 day post infection measured after 4 to 5 days relative to untreated control; assay type: functional, organism-based; design: dose 60 mg/kg; outline: as §1
[13] = Antifungal activity against Cunninghamella echinulata UTHSC 01-2298 after 24 hrs by broth microdilution method; assay type: functional; outline: as §2
[14] = test system: Cunninghamella bertholletiae; test: Antifungal activity against Cunninghamella bertholletiae UTHSC 05-2275 infected in neutropenic OF1 mouse assessed as increase in mouse survival rate at 80 mg/kg, po qd administered 1 day after infection for 7 days relative to untreated control; assay type: functional, organism-based; design: dose 80 mg/kg
Outline: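 Male OF1 mice, about 30 g, made neutropenic with cyclophosphamide 200 mg/kg i.p. plus 5-fluorouracil 150 mg/kg i.v. 1 day before challenge. Infected i.v. via the lateral tail vein with 1 × 10⁴ CFU of hemacytometer-counted sporangiospores in 0.2 ml saline. Ceftazidime 5 mg/day s.c. on days 1–7. Oral treatment started 24 h after challenge; 10 mice per group; checked daily for 20 days; Kaplan-Meier mean survival time, log-rank test.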

[15] = test system: Cunninghamella bertholletiae; test: Antifungal activity against Cunninghamella bertholletiae UTHSC 03-2241 after 24 hrs by broth microdilution method; assay type: functional; details: UTHSC 03-2241, 24 h; outline: as §2
[16] = test system: Cunninghamella bertholletiae; test: Antifungal activity against Cunninghamella bertholletiae UTHSC 04-2581 after 24 hrs by broth microdilution method; assay type: functional; details: UTHSC 04-2581, 24 h; outline: as §2
[17] = test system: Cunninghamella bertholletiae; test: Antifungal activity against Cunninghamella bertholletiae UTHSC 05-2275 infected in neutropenic OF1 mouse assessed as decreased fungal load in kidney at 80 mg/kg, po qd administered 1 day post infection measured after 4 to 5 days relative to untreated control; assay type: functional, organism-based; design: dose 80 mg/kg; outline: as §1
[18] = test system: Cunninghamella bertholletiae; test: Antifungal activity against Cunninghamella bertholletiae UTHSC 05-2275 after 24 hrs by broth microdilution method; assay type: functional; details: UTHSC 05-2275, 24 h; outline: as §2
[19] = test system: Cunninghamella bertholletiae; test: Antifungal activity against Cunninghamella bertholletiae UTHSC 06-1945 infected in neutropenic OF1 mouse assessed as decreased fungal load in kidney at 60 mg/kg, po qd administered 1 day post infection measured after 4 to 5 days relative to untreated control; assay type: functional, organism-based; design: dose 60 mg/kg; outline: as §1
[20] = Antifungal activity against Cunninghamella echinulata FMR 10973 after 24 hrs by broth microdilution method; assay type: functional; outline: as §2
[21] = test system: Cunninghamella bertholletiae; test: Antifungal activity against Cunninghamella bertholletiae UTHSC 04-2581 infected in neutropenic OF1 mouse assessed as decreased fungal load in kidney at 60 mg/kg, po qd administered 1 day post infection measured after 4 to 5 days relative to untreated control; assay type: functional, organism-based; design: dose 60 mg/kg; outline: as §1
[22] = test system: Cunninghamella bertholletiae; test: Antifungal activity against Cunninghamella bertholletiae UTHSC 05-2275 infected in neutropenic OF1 mouse assessed as decreased fungal load in lung at 80 mg/kg, po qd administered 1 day post infection measured after 4 to 5 days relative to untreated control; assay type: functional, organism-based; design: dose 80 mg/kg; outline: as §1
[23] = test system: Cunninghamella bertholletiae; test: Antifungal activity against Cunninghamella bertholletiae UTHSC 05-2275 infected in neutropenic OF1 mouse assessed as decreased fungal load in kidney at 60 mg/kg, po qd administered 1 day post infection measured after 4 to 5 days relative to untreated control; assay type: functional, organism-based; design: dose 60 mg/kg; outline: as §1
[24] = test system: Cunninghamella bertholletiae; test: Antifungal activity against Cunninghamella bertholletiae FMR-9598 infected in neutropenic OF1 mouse assessed as decreased fungal load in lung at 60 mg/kg, po qd administered 1 day post infection measured after 4 to 5 days relative to untreated control; assay type: functional, organism-based; design: dose 60 mg/kg; outline: as §1
[25] = test system: Cunninghamella bertholletiae; test: Antifungal activity against Cunninghamella bertholletiae UTHSC 05-2275 infected in diabetic OF1 mouse assessed as increase in mouse survival rate at 40 mg/kg, po qd administered 1 day after infection for 7 days relative to untreated control; assay type: functional, organism-based; design: dose 40 mg/kg
Outline: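 Male OF1 mice made diabetic with streptozocin 210 mg/kg i.p.; blood glucose above 250 mg/dl at day 10 required. Infected i.v. via the tail vein with 1 × 10⁵ CFU sporangiospores in 0.2 ml saline. Ceftazidime 5 mg/day s.c. on days 1–7. Oral once-daily treatment from day 1 for 7 days; 10 mice per group; followed for 20 days; Kaplan-Meier mean survival time, log-rank test.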

| Structure (SMILES) | Activity [1] | Activity [2] | MIC [3] [µg/mL] | Activity [4] | Activity [5] | Activity [6] | Activity [7] | Activity [8] | MIC [9] [µg/mL] | MIC [10] [µg/mL] | MIC [11] [µg/mL] | Activity [12] | MIC [13] [µg/mL] | Activity [14] | MIC [15] [µg/mL] | MIC [16] [µg/mL] | Activity [17] | MIC [18] [µg/mL] | Activity [19] | MIC [20] [µg/mL] | other results |
| --- | --- | --- | --- | --- | --- | --- | --- | --- | --- | --- | --- | --- | --- | --- | --- | --- | --- | --- | --- | --- | --- |
| C[C@@H]1[C@H](O)[C@@H](C)/C=C/C=C/C=C/C=C/C=C/C=C/C=C/[C@H](O[C@@H]2O[C@H](C)[C@@H](O)[C@H](N)[C@@H]2O)C[C@@H]2O[C@](O)(C[C@@H](O)C[C@@H](O)[C@H](O)CC[C@@H](O)C[C@@H](O)CC(=O)O[C@H]1C)C[C@H](O)[C@H]2C(=O)O [AMPHOTERICIN B] | Active | Active | 4 (≈ 4.33 µM) | Active | Active | Active | Active | Active | 8 (≈ 8.66 µM) | 2 (≈ 2.16 µM) | 8 (≈ 8.66 µM) | Active | 16 (≈ 17.3 µM) | Active | 4 (≈ 4.33 µM) | 4 (≈ 4.33 µM) | Active | 2 (≈ 2.16 µM) | Active | 4 (≈ 4.33 µM) | Activity [21]: Active; Activity [22]: Active; Activity [23]: Active; Activity [24]: Active |
| CC[C@@H]([C@H](C)O)n1ncn(-c2ccc(N3CCN(c4ccc(OC[C@@H]5CO[C@@](Cn6cncn6)(c6ccc(F)cc6F)C5)cc4)CC3)cc2)c1=O [POSACONAZOLE] | Active | Active | 0.5 (≈ 0.713 µM) | Active | Active | Active | Active | Active | > 16 | 0.5 (≈ 0.713 µM) | 1 (≈ 1.43 µM) | Active | 16 (≈ 22.8 µM) | Active | 0.5 (≈ 0.713 µM) | 0.5 (≈ 0.713 µM) | Active | 0.5 (≈ 0.713 µM) | Active | > 16 | Activity [25]: Active; Activity [21]: Active; Activity [22]: Active; Activity [23]: Active; Activity [24]: Active |
